CXCR6 block: inhibitors of human CXCR6 receptor; O00574; CHO-K1 PathHunter CXCR6 beta-arrestin, luminescence; inhibition, % at 20 µM; actives 0.36% (n = 360,000); in the data active means inhibition above about 34%, passing the limit was not always enough;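 further: antagonist mode with CXCL16 agonist at 10 nM final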
Target sequence (O00574 whole entry, looked up): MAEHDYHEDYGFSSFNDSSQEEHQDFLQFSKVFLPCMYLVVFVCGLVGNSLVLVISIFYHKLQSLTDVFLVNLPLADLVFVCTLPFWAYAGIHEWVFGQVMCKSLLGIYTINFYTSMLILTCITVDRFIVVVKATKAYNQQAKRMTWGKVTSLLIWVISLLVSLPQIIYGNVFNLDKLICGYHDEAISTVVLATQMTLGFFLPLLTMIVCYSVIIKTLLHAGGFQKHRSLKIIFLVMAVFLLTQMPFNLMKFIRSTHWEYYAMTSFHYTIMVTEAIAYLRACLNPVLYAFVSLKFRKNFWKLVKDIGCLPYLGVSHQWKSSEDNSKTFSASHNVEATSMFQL
APJ ag: agonists of human APJ apelin receptor. P35414. CHO-K1 APJ PathHunter beta-arrestin, luminescence; 0% DMSO wells, 100% apelin. activation, % at 20 µM. actives 0.11% (n = 330,000);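 active means activation more than six SD over the plate average, tested at 20 µM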
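Test system: CHO-K1 APJ beta-arrestin complementation cell line. Amount: cell density 1000 per well. Controls: DMSO negative, 10 nM Apelin-13 positive. Signal: luminescent beta-gal fragment complementation, chemiluminescent substrate. Read-out basis: agonist-driven arrestin binding to APJ. Timing: compound stimulation 90 min at 25 °C, detection 60 min.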
EBI2 antag: antagonists of human EBI2 receptor | P32249 | inhibition, % at 5 µM | actives 0.81% (n = 360,000) | EBI2 beta-arrestin recruitment, luminescence, 7a,25-OHC stimulated; in the data active means inhibition above about 38%;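 further: enzyme fragment complementation signal reports receptor beta-arrestin coupling in cells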
CCR6 antagonist: CCR6 (human) receptor antagonism. inhibition, % at 20 µM. CHO-K1 CCR6 PathHunter beta-arrestin, luminescence, CCL20-stimulated. P51684. actives 0.49% (n = 340,000);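 active means compounds whose inhibition of the agonist-driven luminescence signal at 20 µM reaches about 50%, limit read from the data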;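 further: cells stimulated with CCL20 at 14 nM final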
Target sequence (P51684 whole entry, looked up): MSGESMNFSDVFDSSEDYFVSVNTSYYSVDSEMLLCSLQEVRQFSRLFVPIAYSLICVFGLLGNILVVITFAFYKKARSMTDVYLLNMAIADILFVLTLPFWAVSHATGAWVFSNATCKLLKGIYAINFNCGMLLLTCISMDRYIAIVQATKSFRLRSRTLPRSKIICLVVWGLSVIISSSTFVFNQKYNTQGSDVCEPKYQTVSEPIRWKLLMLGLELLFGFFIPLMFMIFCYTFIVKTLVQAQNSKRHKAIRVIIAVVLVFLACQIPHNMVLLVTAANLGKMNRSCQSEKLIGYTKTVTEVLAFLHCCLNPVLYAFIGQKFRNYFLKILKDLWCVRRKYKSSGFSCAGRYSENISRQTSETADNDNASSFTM
APJ antagonist: blocks the human apelin receptor APJ; P35414; CHO-K1 APJ beta-arrestin complementation, luminescence; inhibition, % at 20 µM; actives 0.32% (n = 330,000); AID 2521;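 active means inhibition above about 40% at 20 µM, limit read from the data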;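 further: cells challenged with 10 nM apelin-13 agonist together with compound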
Of the large screens only hits and unclear results are named; the others gave an inactive call. Compounds with a hit are over-represented: about 1.5% of the library has one in this group of screens.

COc1cc(N=C2C(=O)N3c4c(cccc42)C(C)=CC3(C)C)cc(OC)c1	CCR6 antagonist 61
COc1ccc(N2C(=O)C(Cl)=C(Oc3cccc(OC)c3)C2=O)cc1	CCR6 antagonist 97
Cc1cc2oc(=O)cc(Cn3ncc(Cl)c(Cl)c3=O)c2cc1Cl	EBI2 antag 50
Cn1c(O)c(C2=c3ccccc3=NC2=O)[nH]c1=S	none (no result: CCR6 antagonist)
Cc1ccc(OCc2nc3ccccc3n2C(C(=O)Nc2c(C)cccc2C)C2CC2)cc1 (stereo unspecified)	none (no result: CXCR6 block, APJ ag, CCR6 antagonist, APJ antagonist)
O=[N+]([O-])c1ccc(-c2cnc3ccccc3n2)cc1	none
COc1ccccc1NS(=O)(=O)c1ccc2ccccc2c1	none
OC1C2COC(O2)C2OC(c3ccccc3)OC12 (stereo unspecified)	none (no result: APJ ag, CCR6 antagonist, APJ antagonist)
CC1CCN(Cc2c(C(=O)N/N=C/c3cc(Cl)ccc3O)nnn2-c2nonc2N)CC1	CCR6 antagonist 50
O=[N+]([O-])/C=C/c1c(OCc2ccccc2)ccc2ccccc12	CXCR6 block 36 (no result: CCR6 antagonist)
CN1C2C=C(N(CCc3c[nH]c4ccccc34)C(=O)c3ccc(Cl)cc3)CC1CC2 (stereo unspecified)	EBI2 antag 61
COc1cc(/C=C2/C(=O)c3cccc([N+](=O)[O-])c3C2=O)c(Br)cc1O	CXCR6 block 86, CCR6 antagonist 97 (no result: APJ ag, APJ antagonist)
Cc1ccc2c(c1)-n1c(nc3cc(Cl)ccc3c1=O)C(Cc1ccccc1)NC2=O (stereo unspecified)	none (no result: CXCR6 block, EBI2 antag, CCR6 antagonist)
CC(OC(=O)c1ccc(S(C)(=O)=O)c([N+](=O)[O-])c1)C(=O)NC1C2CC3CC(C2)CC1C3 (stereo unspecified)	EBI2 antag 65 (no result: APJ ag, CCR6 antagonist, APJ antagonist)
Cc1cccc(N2CCN(C(=O)c3cc4cc(F)ccc4[nH]3)CC2)c1C	EBI2 antag 92
Cc1ccc(C)c(NC(=S)N(C)CCO)c1	none
COC(=O)C1=NN(C(=O)c2cccc(Br)c2)C(O)(c2ccc(Cl)cc2)C1 (stereo unspecified)	CXCR6 block 45 (no result: CCR6 antagonist)
C/C(=N\Nc1cc(-c2ccccc2)nc(-c2ccccc2)n1)c1ccc(O)c(C)c1	EBI2 antag 51
COc1ccc(S(=O)(=O)N2CCNC(=O)CC2)cc1	none
CCN(CC)c1ccc2cc(C(=O)NNC(=O)c3ccc(S(=O)(=O)N4CCCCC4)cc3)c(=O)oc2c1	CCR6 antagonist 69 (no result: APJ ag, APJ antagonist)
CC(Oc1ccccc1)C(=O)N1CCC2(CC1)Oc1ccc(F)cc1C(=O)C21CC(c2cccnc2)=NO1 (stereo unspecified)	EBI2 antag 42
Cc1cccc(NC(=O)CSc2nnc3ccc(-c4cccnc4)nn23)c1	none (no result: APJ ag, CCR6 antagonist, APJ antagonist)
CCN(CC)c1ccc(Nc2nc(N3CCOCC3)c3ccccc3n2)cc1	EBI2 antag 45
Fc1cccc(F)c1[B-](F)(F)F	none (no result: APJ ag, APJ antagonist)
CCOC(=O)C1(Cc2cccc(OC)c2)CCCN(Cc2cnn(C)c2)C1 (stereo unspecified)	none
CCCCn1c(NC(=O)c2ccc(F)cc2)c(C#N)c2nc3ccccc3nc21	APJ antagonist 56 (no result: CXCR6 block, EBI2 antag, CCR6 antagonist)
COc1ccc(C(=O)Nc2nc(-c3ccc([N+](=O)[O-])cc3)c(-c3ccc(OC)cc3)s2)cc1	CCR6 antagonist 61
CCOC(=S)SCC(=O)Nc1nc(-c2ccc(Br)cc2)cs1	EBI2 antag 69
O=C(Nc1cc(S(=O)(=O)Nc2ccccc2Cl)ccc1O)c1sc2cc(Cl)ccc2c1Cl	CCR6 antagonist 75
COc1ccc(C(=O)c2sc3nc(C)cc(-c4cccs4)c3c2N)cc1OC	EBI2 antag 55 (no result: APJ ag, APJ antagonist)
N#CC(C#N)=C1C=CC=CN1/C(=C\c1ccco1)C(=O)c1ccc(Br)cc1	CXCR6 block 103, EBI2 antag 77, CCR6 antagonist 104 (no result: APJ ag, APJ antagonist)
O=C(/C=C/c1ccc(O)c(O)c1)c1ccc(S(=O)(=O)N2CCCCCC2)cc1	CCR6 antagonist 63, APJ antagonist 42
CCC(C)c1ccccc1N1CC(C(=O)Nc2cc(S(=O)(=O)N3CCOCC3)ccc2OC)CC1=O (stereo unspecified)	none
CC(=O)Nc1cc(C(=O)OCC(=O)c2ccc(C)cc2)ccc1C	none
CC(=O)Nc1sc(N/N=C\c2ccc(O)cc2)nc1-c1cccs1	none
COc1ccc(OC)c(NC(=O)CN(c2ccc(C(C)C)cc2)S(=O)(=O)c2c(C)noc2C)c1	none
Cc1ccc(C)c(OCC(=O)Nc2cc(NC(=O)COc3cc(C)ccc3C)cc(C(=O)O)c2)c1	none
O=C(COC(=O)c1ccco1)NCC1CCCCC1	none
Cn1c(=O)c2c(nc(NCCNC(=O)c3ccco3)n2Cc2ccccc2)n(C)c1=O	none
C/C(=C1/C(=O)N(c2ccc([N+](=O)[O-])cc2)N=C1c1ccccc1)N(C)C	APJ antagonist 49 (no result: CXCR6 block, EBI2 antag, CCR6 antagonist)
Oc1csc(Cc2nc(-c3ccc4ccccc4c3)cs2)n1	CCR6 antagonist 56
O=C(NCc1ccc2c(c1)OCO2)c1nc(S(=O)(=O)Cc2ccccc2)ncc1Cl	CCR6 antagonist 63
CN1C(=CC=C2C=C(I)C(=O)C(I)=C2)C(C)(C)c2ccccc21	CXCR6 block 45, CCR6 antagonist 73 (no result: APJ ag, APJ antagonist)
COc1ccc2c(C)c(Cl)c(=O)oc2c1	none
CN(C)CCCN(C(=O)CCOc1ccccc1)c1nc2c(F)cccc2s1	EBI2 antag 48 (no result: APJ ag, APJ antagonist)
COc1ccc(-n2nc(C(=O)c3cccs3)cc(-c3nc4ccccc4[nH]3)c2=N)cc1	EBI2 antag 53
O=C(C#Cc1ccccc1)c1cccc([N+](=O)[O-])c1	CXCR6 block 91, CCR6 antagonist 93
CCCn1c(SCC(=O)NC2CCCC2)nnc1-c1cccnc1	none
O=[N+]([O-])c1ccc(-c2c(O)c3ccccc3c3nc4ccccc4nc23)cc1	CCR6 antagonist 76
CN(N)c1ccc2c(C(F)(F)F)cc(C(F)(F)F)nc2n1	none
O=c1[nH]c(SCCc2ccccc2)nc2c1CCC2	none (no result: APJ ag, CCR6 antagonist, APJ antagonist)
Cc1ccc(C(=O)OCC(=O)c2ccc(S(=O)(=O)N3CCCCC3)cc2)o1	CCR6 antagonist 53
CCC(C)n1c(SCC(=O)NC2CCS(=O)(=O)C2)nc2ccccc2c1=O (stereo unspecified)	none
CCCCNC(=O)c1[nH]c(C2CCNCC2)nc1-c1cccc(C(F)(F)F)c1	none (no result: CXCR6 block, APJ ag, CCR6 antagonist, APJ antagonist)
c1ccc2nc(NN=C3CCCCC3)ccc2c1	CXCR6 block 35, CCR6 antagonist 78 (no result: APJ ag, APJ antagonist)
CCOc1ccc2nc(NC(=O)Nc3ccccc3)sc2c1	none
CN(C)c1ccc(N=Nc2ccccc2C(=O)OCC(=O)NCC2CCCCC2)cc1	CCR6 antagonist 54
O=C(Nc1ccccc1Cl)C1CCCN(c2ncnc3c2nc2n3CCCCC2)C1 (stereo unspecified)	none
COc1cccc(CSc2nnc(-c3ccco3)n2C)c1	none
CNc1cc(-c2cccc(C(=O)N3CCOCC3)c2)ncn1	none (no result: APJ ag, CCR6 antagonist, APJ antagonist)
O=C(/C=C/c1cc(Br)ccc1O)c1ccco1	CCR6 antagonist 64
O=C(c1cnc(Cc2c[nH]c3ccccc23)c(I)c1)N1CCOCC1	none (no result: APJ ag, CCR6 antagonist, APJ antagonist)
O=C(NC(=S)Nc1ccccc1Cl)c1cncc(C#Cc2ccccc2)c1	none
